Source: ChEMBL document CHEMBL3414422, “Synthesis of new steroidal inhibitors of P-glycoprotein-mediated multidrug resistance and biological evaluation on K562/R7 erythroleukemia cells” (J Med Chem, 2015)

What was measured:
K562/R7 = assay: Inhibition of p-gp (unknown origin) in doxorubicin-resistant human K562/R7 cells assessed as increase in daunorubicin accumulation measured as fluorescence ratio at 10 uM incubated for 1 hr with 10 uM daunorubicin by flow cytometry relative to control; format: cell-based
Method in brief: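 Resistant K562/R7 cells ([…]) incubated 1 h at 37 °C in RPMI 1640 with daunorubicin 10 µM, with or without steroid at 10 µM; intracellular fluorescence read by flow cytometry. Accumulation index = daunorubicin fluorescence ratio with/without modulator. Cyclosporin A as positive control. Duplicates, at least three separate experiments.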

[1] = Intrinsic cytotoxicity against human K562 cells assessed as cell survival […] by MTT assay; format: cell-based; conditions: read-out: Survival

SMILES	Ratio (K562/R7)	viability [1] [%]
CC(=O)[C@H]1CC[C@H]2[C@H]3[C@H]([C@H](O[C@@H]4CCCCO4)C[C@]12C)[C@@]1(C)CCC(=O)C[C@H]1C[C@H]3OC1CCCCO1 (mixture of isomers)	2.6	86.7
CC(=O)[C@H]1CC[C@H]2[C@@H]3CCC4=CC(=O)CC[C@]4(C)[C@H]3CC[C@]12C [PROGESTERONE]	1.2	81.6
CC(=O)[C@H]1CC[C@H]2[C@H]3[C@H]([C@H](O[C@H]4CCCCO4)C[C@]12C)[C@@]1(C)CCC(=O)C[C@H]1C[C@H]3OC1CCCCO1 (mixture of isomers)	2.5	84.4
CC(=O)[C@@]1(O[C@@H]2CCCCO2)CC[C@H]2[C@@H]3CC[C@@H]4CC(=O)CC[C@]4(C)[C@H]3[C@H](O[C@H]3CCCCO3)C[C@@]21C	2.5	67.9
COCO[C@@H]1C[C@@H]2CC(=O)CC[C@]2(C)[C@H]2C[C@H](O)[C@]3(C)[C@@H](C(C)CCC(=O)OC)CC[C@H]3[C@H]12 (stereo partly specified)	1.8	95.7
CC(=O)[C@H]1CC[C@H]2[C@H]3[C@H]([C@H](O[C@@H]4CCCCO4)C[C@]12C)[C@@]1(C)CCC(=O)C[C@H]1C[C@H]3OC(=O)c1ccccc1	2.9	80.8
COC(=O)CCC(C)[C@H]1CC[C@H]2[C@@H]3[C@H](OC4=CCOCC4)C[C@@H]4CC(=O)CC[C@]4(C)[C@H]3C[C@H](OC3=CCOCC3)[C@]12C (stereo partly specified)	3.7	76.3
CC(=O)[C@H]1CC[C@H]2[C@H]3[C@H]([C@H](OC(=O)c4ccccc4)C[C@]12C)[C@@]1(C)CCC(=O)C[C@H]1C[C@H]3O	2.3	81.1
CC(=O)[C@H]1CC[C@H]2[C@H]3[C@H]([C@H](OC(=O)c4ccccc4)C[C@]12C)[C@@]1(C)CCC(=O)C[C@H]1C[C@H]3OC(=O)c1ccccc1	2.5	66.4
COCCCC(C)[C@H]1CC[C@H]2[C@@H]3[C@H](O[C@@H]4CCCCO4)C[C@@H]4CC(=O)CC[C@]4(C)[C@H]3C[C@H](OC(=O)c3ccccc3)[C@]12C (stereo partly specified)	3.4	51
COCCCC(C)[C@H]1CC[C@H]2[C@@H]3[C@H](OC(=O)c4ccccc4)C[C@@H]4CC(=O)CC[C@]4(C)[C@H]3C[C@H](O[C@@H]3CCCCO3)[C@]12C (stereo partly specified)	2.4	54.4
CC(=O)[C@H]1CC[C@H]2[C@H]3[C@H]([C@H](OC(=O)c4ccccc4)C[C@]12C)[C@@]1(C)CCC(=O)C[C@H]1C[C@H]3O[C@H]1CCCCO1	2.6	70.5
CC(=O)[C@H]1CC[C@H]2[C@H]3[C@H]([C@H](OC(=O)c4ccccc4)C[C@]12C)[C@@]1(C)CCC(=O)C[C@H]1C[C@H]3O[C@@H]1CCCCO1	2.8	61.5
